# PubChem BioAssay AID743238 (Broad Institute, 2013)
# About 200 (0.056%) of roughly 360,000 compounds were called active. The sample holds actives, similar compounds and a random draw of the others, so the mix is not that of the screen. A number with no mark means an inactive call.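 Rule for the calls: active = mean normalized replicate activation at least 10% and every replicate at or above 10%; inconclusive = only one of the two criteria met; inactive = mean below 10% and not all replicates reach 10%.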
# Assay: Xi reactivation inducers in mouse fibroblasts – imaging, XiGFP fibroblasts, GFP high-content imaging, set 2, primary screen (AID 743238);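 note: 0% = median of on-plate neutral control wells and 100% = ellipticine 6 µM median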
# Conditions: % GFP-positive cells imaging, 3 d, at 7.58 µM, hits give high values, cells co-treated with 5-aza-dC sensitizer, scaled so ellipticine positive control = 100%
# Method in brief: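 System: SV40-immortalized XiGFP fibroblast cells, line 68-5-11 / Incubation: 3-day compound exposure, then 15 min fixation at room temperature / Compound: single concentration per compound, delivered by pin transfer / Buffer or medium: DMEM plus 5-aza-dC sensitizer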
row,SMILES,activation
1,Cc1ccc(S(=O)(=O)N(C)CC(=O)NCCc2c[nH]c3ccccc23)cc1,0.082%
2,O=C(c1ccccn1)N1CC2(C1)[C@@H](c1ccccc1)[C@@H](CO)N2C(=O)C1CCCCC1,-0.0175%
3,COc1ccc2c3c(n(C)c2c1)[C@H](CO)N(Cc1ccccc1)CC31CCN(C)CC1,0.287%
4,CO[C@H]1CN(C)C(=O)c2ccc(NC(=O)C3CCC3)cc2OC[C@H](C)NC[C@@H]1C,0.146%
5,Cc1noc(C)c1NC(=O)N[C@@H]1C=C[C@@H](CC(=O)Nc2ccccc2)O[C@H]1CO,0.193%
6,Cc1noc(C)c1NC(=O)N(C)C[C@@H]1Oc2c(NC(=O)C3CCCCC3)cccc2C(=O)N([C@H](C)CO)C[C@@H]1C,-0.974%
7,O=C(C[C@@H]1CC[C@H](NS(=O)(=O)c2ccc(F)cc2)[C@@H](CO)O1)NCc1ccccc1F,-0.283%
8,COc1ccc2c(c1)c(C(=O)N/N=C/c1cccs1)c(C)n2C,0.148%
9,C[C@@H]1CN([C@H](C)CO)C(=O)c2cc(NC(=O)CCCCCC(=O)Nc3ccccc3N)ccc2O[C@@H]1CN(C)S(=O)(=O)c1ccc(Cl)cc1,-0.749%
10,CCCC(=O)N1CCC2(CC1)CN[C@H](CO)c1[nH]c3cc(OC)ccc3c12,-0.018%
11,C[C@@H]1CN([C@@H](C)CO)C(=O)c2cc(NC(=O)Nc3cccc4ccccc34)ccc2O[C@H]1CN(C)Cc1ccc(Oc2ccccc2)cc1,0.262%
12,COc1ccc2c3c([nH]c2c1)[C@@H](CO)N(Cc1cc(F)ccc1F)CC31CCN(C(=O)C2CCC2)CC1,0.358%
13,C[C@H](CO)N1C[C@H](C)[C@@H](CN(C)S(=O)(=O)c2cccs2)Oc2ccc(NC(=O)Nc3ccc(C(F)(F)F)cc3)cc2CC1=O,-0.017%
14,CCS(=O)(=O)N1CC(=O)N2[C@H](C1)[C@@H](c1ccc(C#Cc3ccc(F)cc3)cc1)[C@@H]2CO,0.458%
15,C[C@@H]1CCCCO[C@H](CN(C)S(C)(=O)=O)[C@@H](C)CN([C@@H](C)CO)C(=O)c2cc(NC(=O)CCC(F)(F)F)ccc2O1,0.0715%
16,C[C@H]1CN([C@@H](C)CO)C(=O)CCCn2cc(nn2)CO[C@H]1CN(C)C(=O)Nc1ccc(F)cc1,-0.396%
17,O=C(Nc1ccccc1F)N[C@@H]1CC[C@H](CCNC(=O)C2CC2)O[C@@H]1CO,0.587%
18,C[C@H](O)C#Cc1ccc2c(c1)O[C@@H](CN(C)Cc1cccnc1)[C@H](C)CN([C@H](C)CO)S2(=O)=O,0.253%
19,C[C@@H]1CCCCO[C@H](CN(C)C(=O)Nc2cccc3ccccc23)[C@@H](C)CN([C@@H](C)CO)C(=O)c2cc(NC(=O)Nc3ccc(F)cc3)ccc2O1,-0.01%
20,C[C@@H]1CCCCO[C@H](CN(C)Cc2ccc3c(c2)OCO3)[C@H](C)CN([C@@H](C)CO)C(=O)c2cc(NS(=O)(=O)c3cccs3)ccc2O1,-0.019%
21,COc1ccc(NC(=O)Nc2ccc3c(c2)[C@H]2C[C@H](CC(=O)NC4CCCC4)O[C@@H](CO)[C@H]2O3)cc1,4.51%

row,SMILES,activation
1,C[C@H]1CN([C@@H](C)CO)C(=O)c2cccc(NS(=O)(=O)c3ccc(F)cc3)c2O[C@@H]1CN(C)C,-0.0195%
2,C[C@@H]1CN([C@H](C)CO)C(=O)c2cccc(NS(=O)(=O)c3ccc(Cl)cc3)c2O[C@@H]1CN(C)CC1CC1,0.281%
3,O=C(NCc1ccc(F)cc1)[C@@H]1[C@@H](CO)[C@@H]2Cn3c(cccc3=O)[C@@H]2N1C(=O)c1cccnc1,0.173%
4,COc1cccc(S(=O)(=O)N[C@H]2C=C[C@@H](CC(=O)NCc3ccccc3)O[C@@H]2CO)c1,-0.504%
5,COc1ccc(N2C(=O)C3CCCN3C2c2cccc(OC)c2)cc1 (configuration not stated),12.3% (active)
6,COc1cccc(/C=C/C(=O)OCC(=O)N2CCCc3ccccc32)c1,0.22%
7,CO[C@@H]1CN(C)C(=O)c2cc(NC(=O)C3CCCC3)ccc2OC[C@@H](C)N(C(=O)Nc2ccc(C(F)(F)F)cc2)C[C@H]1C,0.0025%
8,O=C(C[C@@H]1CC[C@H]2[C@@H](COC[C@@H](O)CN2CC2CC2)O1)NCc1ccc(Cl)cc1,0.122%
9,CC(C)NC(=O)N1[C@H](C#N)[C@@H](c2ccc(-c3ccc(F)cc3)cc2)[C@H]1CO,0.054%
10,CCC(=C/c1sc2ccc3ccccc3c2[n+]1C)/C=C1\Sc2ccc3ccccc3c2N1C,68% (active)
11,CNc1ccc([N+](=O)[O-])cc1C(=O)O,34.2% (active)
12,O=C(c1ccncc1)N1C[C@H]2[C@@H](c3ccccc31)[C@H](CO)N2C(=O)Nc1ccc(F)cc1,0.255%
13,C[C@H]1CN([C@@H](C)CO)C(=O)Cc2cc(NC(=O)Cc3ccccc3)ccc2O[C@@H]1CN(C)S(=O)(=O)c1ccc(Cl)cc1,-1.34%
14,O=C(c1ccncc1)N1CC(=O)N2[C@H](C1)[C@@H](c1ccc(C#CCC3CCCC3)cc1)[C@@H]2CO,0.192%
15,CCS(=O)(=O)N1CC2(CN(C(=O)c3ccc(F)cc3)[C@@H](CO)c3c2c2ccc(OC)cc2n3C)C1,0.267%
16,CCCC#Cc1ccc([C@H]2[C@H]3CN(C(=O)c4cccnc4)CC(=O)N3[C@H]2CO)cc1,-0.0225%
17,O=C(C[C@@H]1CC[C@@H](NC(=O)c2ccc3c(c2)OCO3)[C@H](CO)O1)NCc1ccc(F)cc1,0.149%
18,C[C@@H]1CCCCO[C@@H](CN(C)S(=O)(=O)c2cn(C)cn2)[C@@H](C)CN([C@@H](C)CO)C(=O)c2cc(NC(=O)Nc3ccc(C(F)(F)F)cc3)ccc2O1,-0.98%
19,C[C@@H]1CN([C@@H](C)CO)C(=O)Cc2cc(NC(=O)C3CC3)ccc2O[C@H]1CN(C)C(=O)NC1CCCCC1,-0.834%
20,CCCNC(=O)N1CC(=O)N2[C@H](C1)[C@@H](c1ccc(C#Cc3ccccc3)cc1)[C@@H]2CO,-0.0025%
21,COc1ccc2c3c(n(C)c2c1)[C@@H](CO)N(Cc1ccccc1F)CC31CCN(C(=O)C2CCOCC2)CC1,-0.019%
